Screens: PubChem, several laboratories
In the library only some 3.8% were active in any assay of this set; here they are far more common.
RAM inhibit: inhibitors of the yeast RAM network | S. cerevisiae dse1pr::URA3 reporter, 5-FOA growth OD615, 2 d; analog-sensitive cbk1-as2 kinase mutant strain | inhibition, % at 50 µM | 190,000 compounds, 1.8% hits;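 active = inhibition above a set limit, 3 SD over mean compound inhibition, cut at about 8.4% in these data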;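 note: 0% = DMSO-only wells with no growth and 100% = 10 µM 1-NA-PP1 full growth; inhibition rescues growth on 5-FOA so higher OD means more RAM inhibition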
NPY2 pot ag: human NPY-Y2 potentiation or agonism, primary screen. 220,000 compounds, 0.45% hits. activation, % at 3.6 µM. AID 1359. cells expressing NPY-Y2, potentiator/agonist read-out; in the data active = activation above about 27%;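 note: cells stimulated with NPY near EC25 plus isoproterenol at EC100; 0% = vehicle plus submaximal agonist and 100% = vehicle plus saturating agonist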
NPY-Y2 antag: NPY-Y2 (human) receptor antagonism; P49146; NPY-Y2 expressing cells, antagonist mode; inhibition, % at 2.7 µM; 140,000 compounds, 0.99% hits; in the data active = inhibition above about 17%;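 note: 0% = vehicle with agonist challenge and 100% = reference antagonist with challenge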
NPY Y1 blocker: NPY-Y1 (human) receptor antagonism; inhibition, % at 3.6 µM; HEK293-CNG Y1 cells, membrane potential fluorescence; NPY at EC95, then isoproterenol; 200,000 compounds, 1% hits; P25929;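 active = inhibition above the campaign mean inhibition of all tested compounds plus 3 SD, cut at about 20% in these data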;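 note: 0% = DMSO wells given NPY plus isoproterenol and 100% = isoproterenol alone without NPY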
Target sequence (P25929 whole entry, looked up): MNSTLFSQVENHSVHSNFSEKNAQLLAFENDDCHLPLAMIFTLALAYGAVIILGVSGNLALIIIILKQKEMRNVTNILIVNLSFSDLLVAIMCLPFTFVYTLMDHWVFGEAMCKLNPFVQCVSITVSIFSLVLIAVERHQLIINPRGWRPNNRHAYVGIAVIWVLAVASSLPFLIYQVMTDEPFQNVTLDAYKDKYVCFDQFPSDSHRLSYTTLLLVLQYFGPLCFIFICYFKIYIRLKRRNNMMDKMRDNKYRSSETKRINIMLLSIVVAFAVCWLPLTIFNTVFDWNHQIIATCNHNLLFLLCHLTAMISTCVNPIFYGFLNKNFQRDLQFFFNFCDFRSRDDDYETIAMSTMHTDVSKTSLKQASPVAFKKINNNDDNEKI
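Material: HEK293 Y1/CNG channel cell line; also added: NPY (25 nM), isoproterenol (1 µM), Ro 20-1724 (25 µM); doses: one concentration, 3.6 µM, in 0.4% DMSO; schedule: compound incubation 1 h at room temperature, readout 45 min post-stimulation; technique: membrane potential fluorescence; measure: fluorescence ratio normalized to % inhibition between controls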
INS promoter inh: TRM-6 insulin promoter activity inhibition; TRM-6 cells, insulin promoter-eGFP reporter, imaging; reporter expression induced with tamoxifen; inhibition, % at 2 µM; 130,000 compounds, 0.9% hits;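 active = inhibition above the mean plus 3 SD, with well images judged a real hit on visual review, cut at about 60% in these data, passing the limit was not always enough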
NPY1 pot ag: potentiates or activates human NPY-Y1 receptor; P25929; NPY-Y1 expressing cells, potentiator/agonist activation; activation, % at 3.6 µM; 220,000 compounds, 0.37% hits; AID 1304; in the data active = activation above about 33%, passing the limit was not always enough;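 note: cells stimulated with NPY at EC10 then isoproterenol at EC100; 0% = low agonist plus stimulus and 100% = saturating agonist plus stimulus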
Starred values were filed as active, the others as inactive; x = not tested or not shown.

SMILES	RAM inhibit	NPY2 pot ag	NPY-Y2 antag	NPY Y1 blocker	INS promoter inh	NPY1 pot ag
Cc1cc(/C=C2/NC(=O)N(Cc3ccccc3F)C2=O)c(C)n1C(C)C	9.1*	-2.6	-2.3	-0.9	-42.9	-9.5
CCCN(CC(=O)Nc1c(C)cccc1CC)C(=O)SCC	0.7	-3.3	18.1*	19.4	0.0	-26.5
Cc1cc(C)nc(NS(=O)(=O)c2ccc(N/C=C\C(=O)c3ccc(Cl)cc3)cc2)n1	7.3	8.7	-0.8	-5.0	70.0*	11.8
Cc1ccc(NC(=O)c2c([N+](=O)[O-])c(C(C)(C)C)nn2C)c(C)c1	2.4	0.9	-0.7	7.5	4.6	-22.8
COc1ccc(-c2noc(-c3ccccc3C(=O)Nc3cccc(OC)c3)n2)cc1	7.1	-13.6	24.5*	43.0*	-60.0	-80.1
CN(c1ccccc1)S(=O)(=O)c1cccc(C(=O)OCC(=O)NCc2ccco2)c1	0.1	12.2	x	-0.6	18.5	7.8
Cc1ccc(S(=O)(=O)/C(C#N)=C/c2ccccc2OCc2ccccc2)cc1	8.6*	1.5	-1.3	2.9	x	6.4
COc1ccc2c(OC)cc(-c3ccccc3)nc2c1	1.1	4.0	1.6	-3.3	100.0*	5.5
CCOC(=O)c1sc(NC(=O)c2ccccc2F)c(C(N)=O)c1C	2.7	2.5	6.3	-1.5	79.3*	-5.4
Cc1ccc(C2=NOC(=O)/C2=C\C=C\c2ccccc2)cc1	5.8	-10.1	x	4.1	x	-4.7
C=CCn1c(SCc2csc(C)n2)nc2sc3c(c2c1=O)CCCC3	9.3*	-17.0	10.1	1.6	71.4*	-8.8
Cc1ccc(OCCN2CCN(C(=O)CCC(=O)Nc3nnc(CC(C)C)s3)CC2)cc1	x	22.9	x	x	x	19.2
N#CC(C#N)=Cc1ccccc1OCc1ccccc1	x	1.8	x	x	x	16.7
CCOc1cc(-c2nc(-c3ccc(OC)cc3)no2)cc(OCC)c1OCC	9.6*	8.6	0.1	4.6	-36.1	-17.5
Cc1nc2sc(C(c3ccco3)N3CCc4ccccc4C3)c(O)n2n1 (centres undefined)	x	-7.1	0.8	7.5	-50.0	-0.4
COc1cc(NC(=S)NCCN2CCOCC2)cc(OC)c1	1.5	1.4	0.4	-0.7	64.3*	-14.8
COc1cccc(C2c3c(oc4ccccc4c3=O)C(=O)N2CCCN(C)C)c1OC (centres undefined)	0.5	-6.9	-2.0	1.0	-35.7	10.1
Cc1ccc(/C=N/NC(=O)c2ccoc2C)o1	1.2	0.3	1.5	-1.0	-4.8	16.4
CCOP(=O)(OCC)C(Nc1cccc(C(F)(F)F)c1)c1ccc(C)cc1 (centres undefined)	4.5	20.6	2.9	4.8	12.5	1.6
O=C(/C=C/c1ccc(F)cc1)Nc1ccc2[nH]c(=O)[nH]c2c1	x	-12.4	x	x	x	12.7
COc1ccc(C(NC(=O)c2c(F)c(F)c(F)c(F)c2F)c2ccccc2)cc1 (centres undefined)	1.3	35.3*	5.6	-3.8	x	63.0*
Fc1ccc(-n2cc(-c3ccccc3)c3c(NN4CCOCC4)ncnc32)cc1	0.9	-0.8	3.6	2.2	16.7	10.5
Cn1nc(C(=O)OCc2ccccc2F)c2ccccc2c1=O	1.7	-2.3	x	-3.9	x	-33.6
OC1(c2ccc(F)cc2)CN(c2ccccc2)C2=[N+]1CCS2 (centres undefined)	0.0	92.5*	5.5	4.7	x	108.2*
c1ccc(CNc2ncnc3sc4c(c23)CCCC4)nc1	3.4	-22.4	x	19.9	-7.1	-3.7
SMILES	RAM inhibit	NPY2 pot ag	NPY-Y2 antag	NPY Y1 blocker	INS promoter inh	NPY1 pot ag
COc1ccc(-n2c(-c3ccc(Br)cc3)c[n+]3c2CCc2ccccc2-3)cc1	1.7	-5.2	25.1*	58.5*	25.0	-97.8
COC(=O)Cn1c(O)c(N=NC(=O)c2ccc3c(c2)OCO3)c2ccccc21	1.9	-4.8	x	-2.3	x	-1.2
O=C1c2ccccc2C(=O)N1Cc1ccccn1	2.2	5.8	x	3.2	-15.4	8.0
O=C(CNCC1CCCO1)Nc1ccccc1-n1cccc1 (centres undefined)	2.8	-1.1	1.3	0.1	13.2	14.0
O=C(Nc1nnc(-c2ccco2)s1)C1CCCCC1	4.9	-3.0	-1.5	0.2	x	-6.6
CCOc1c(Nc2ccc(C(C)C)cc2)c(=O)c1=O	x	-20.0	x	x	x	-13.5
O=C(O)c1ccccc1Sc1c([N+](=O)[O-])cc(C(F)(F)F)cc1[N+](=O)[O-]	1.8	3.0	x	5.6	72.7*	5.7
O=C(/C=C/c1ccc(Cl)cc1)N1CCN(c2ccc(Cl)cc2[N+](=O)[O-])CC1	4.4	-4.4	7.8	20.5*	-29.0	-15.3
Cc1ccc(C#CC[N+]2(CC#Cc3ccc(C)cc3)CCCCC2)cc1	0.5	-3.7	19.8*	27.5*	-46.4	-31.0
CCN(CC)C(c1ccc(F)cc1)c1nnnn1CC1CCCO1 (centres undefined)	2.4	4.4	3.5	3.6	92.9*	7.2
O=C(CSc1ccc2ccccc2n1)NCCC1=CCCCC1	8.6*	-11.8	6.5	7.9	x	-7.8
S=C(NCCc1ccccc1)N/N=C/c1c(Cl)cccc1Cl	4.1	-16.9	22.6*	22.3*	-32.4	-41.1
CC1CCN(Cc2ccc(NC(=O)C3CCN(c4nnc(-n5cccc5)s4)CC3)cc2)CC1	-0.6	-18.1	2.6	4.3	-80.0	-16.5
CCN(CC)c1ccc(NC(=O)COC(=O)CSc2ccc(Br)cc2C)cc1	2.3	-4.9	6.1	5.0	0.0	-19.8
O=C(Nc1ccc(S(=O)(=O)Nc2nccs2)cc1)c1ccc(=O)[nH]c1	2.0	-0.8	x	-3.9	15.0	-3.1
COc1ccc(-c2cc(C(=O)Nc3nc4ccccc4s3)c3ccccc3n2)cc1OC	2.9	-141.1	27.4*	29.3*	-39.5	-159.8
Cc1noc(NS(=O)(=O)c2ccc(N/C=C\C(=O)c3ccc(F)cc3)cc2)c1C	8.6*	18.4	x	3.3	-17.6	2.4
Cc1nn(-c2ccccc2)c(N)c1C(O)(CC(=O)C(F)(F)F)C(F)(F)F (centres undefined)	9.0*	1.9	0.1	-1.1	x	6.1
O=C(/C=C/c1ccco1)N1CCN(C/C=C/c2ccccc2)CC1	-0.6	8.6	5.5	-0.3	x	-33.7
O=C(O)/C=C/C(=O)NCCC(c1ccccc1)c1ccccc1	x	8.7	x	x	x	13.6
O=C(CCCn1c(SCC(=O)c2ccc(Cl)cc2)nc2ccccc2c1=O)NCc1ccco1	8.5*	13.2	1.9	3.4	27.8	15.0
O=C(Cc1ccc(S(=O)(=O)N2CCCCC2)s1)Nc1cccc2ccccc12	1.3	6.6	0.5	-5.5	-69.2	12.8
CCOC(=O)c1cc(C(=O)OCC)c2cc(Br)ccc2n1	6.5	-46.0	12.1	11.7	38.7	-46.1
COc1cc(N=Nc2cccc(S(N)(=O)=O)c2)c2ccccc2c1N	x	51.8*	x	x	x	60.5*
CCOC(=O)c1sc(/N=C/c2c(O)ccc3ccccc23)cc1C	9.0*	-2.3	4.2	1.2	-23.5	10.4
